# High-throughput results as filed in PubChem BioAssay.
# STAT1 act: increases IFN-gamma driven STAT1 reporter signal. NIH 3T3 STAT1-luciferase reporter, luminescence; 100% = IFN-gamma alone, no compound. activation (% of control), % at 5.5 µM. 200,000 compounds, 2.6% hits;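 active = activation above the screen-wide mean activation plus 3 SD, cut at about 130% in these data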;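 note: raw ratio to IFN-gamma control signal so 100% means no change and 0% no light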
# STAT1 blocker: reduces IFN-gamma driven STAT1 reporter signal; NIH 3T3 STAT1-luciferase reporter, luminescence; inhibition, % at 5.5 µM; 200,000 compounds, 0.35% hits;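 active = inhibition above a set limit, the mean inhibition across all tested compounds plus 3 SD, cut at about 34% in these data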;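 note: 0% = IFN-gamma with DMSO and 100% = IFN-gamma with 300 µM nifuroxazide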
# NF-kB expr up: NF-kB expression increase, human neuronal cells. NF-kB reporter expression; stronger effect = higher value. fold change at 12.5 µM. 190,000 compounds, 1.6% hits. AID 1239; in the data active = fold change above about 3.3
# STAT3 inh: reduces IL-6 driven STAT3 reporter signal; U3A cells, IL-6 STAT3-luciferase reporter, luminescence; host cell line lacks STAT1; inhibition, % at 5.5 µM; 190,000 compounds, 0.89% hits;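 active = inhibition above the mean inhibition across all screened compounds plus 3 SD, cut at about 44% in these data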;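 note: 0% = DMSO only wells and 100% = 100 µM nifuroxazide control wells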
# STAT3 act: increases IL-6 driven STAT3 reporter signal; 190,000 compounds, 0.91% hits; activation (% of control), % at 5.6 µM; U3A cells, IL-6 STAT3-luciferase reporter, luminescence; 100% = signal with IL-6 EC80 alone; AID 871;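 active = activation above the screen-wide mean of compound activation plus 3 SD, cut at about 130% in these data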;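 note: 0% = background luminescence of wells with medium and substrate only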
#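 Material: STAT1-lacking human U3A cells, STAT3 luciferase reporter | Benchmarks: IL-6-only wells as 100% reference | Probe or stimulus: IL-6 (33 ng/mL) | Timing: Compound 1 h, then IL-6 6 h at 37 °C | Detection: Luminescence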
# APP 5'UTR act: APP 5'UTR luciferase reporter activation; AID 1276; SH-SY5Y APP 5'UTR luciferase reporter, luminescence; zero percent = DMSO vehicle wells; 190,000 compounds, 1% hits; activation, % at 2 µM;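 active = activation above a set limit, based on mean plus 3 SD of controls, cut at about 140% in these data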
# Active calls of the source: *; . = no result given. The list is not random: actives were taken first. Their share in the collection is about 4.9%.
SMILES,STAT1 act,STAT1 blocker,NF-kB expr up,STAT3 inh,STAT3 act,APP 5'UTR act
CCn1cnc2cc(NCc3ccc(C)cc3)ccc21,136*,-38,2.4,3,100,87
O=C(Nc1nc(=O)c2ccccc2s1)c1ccccc1,138*,-48,3.6*,-28,126,66
O=C(CCCOc1ccccc1)Nc1nc2ccccc2[nH]1,130*,-32,1.5,10,95,62
O=C(Oc1ccc(Cl)c2ccccc12)N1CCCCC1,103,-3,1.5,0,102,10
O=C(COC(=O)c1ccccc1Cc1ccccc1)Nc1ccc(SC(F)F)cc1,132*,-35,1.2,-14,112,93
CCNc1nc(N)c(C(=O)c2ccc(Cl)s2)s1,144*,-49,3.7*,15,90,58
COc1cccc(C(=O)Oc2ccccc2/C=C\C(=O)c2cc3ccccc3o2)c1,97,4,21*,-3,105,61
Cc1nc2c(C(=O)N3CCCCC3)cnn2c(C)c1Cc1ccccc1F,138*,-41,1.4,-14,121,132
Cn1c2c(c(=O)[nH]c1=O)C(c1cccc(O)c1)C1=C(N2)c2ccccc2C1=O (stereo not drawn),86,13,0.77,17,91,-28
Cc1cccc(C(=O)O/N=C(\N)c2cccc([N+](=O)[O-])c2)c1,130*,-33,2.9,3,107,95
COc1ccccc1CNC(=O)c1cn(C)c2ccc(S(=O)(=O)N3CCCC3)cc2c1=O,94,4,0.87,-4,106,11
COc1cc(C)ccc1OCCCOc1ccccc1Br,128,-31,2.1,10,98,82
COc1ccc(/C=N/NS(=O)(=O)c2ccc(C)cc2)cc1OC(=O)c1ccccc1,100,0,1,11,96,9
C=CCNC(=O)c1ccc(-c2nc(-c3ccccc3)cs2)cc1,146*,-51,2.1,12,99,57
CCOC(=O)c1c(NC(C)=O)sc2c1C1CCN2CC1,97,3,.,-3,105,-5
C=CCN(CC=C)c1cnn(-c2nc3ccccc3[nH]2)c(=O)c1Cl,122,-23,2.8,23,80,142*
C(=N\Nc1nc(-c2ccccc2)cs1)/c1ccncc1,149*,-56,2.9,6,97,92
Cc1cccc(C)c1NC(=O)CN(c1ccccn1)S(=O)(=O)c1ccccc1,100,-1,1.1,3,101,13
O=C(Oc1ccc2ccccc2c1Cl)N1CCCC1,144*,-48,5.1*,-11,114,143*
COc1cc2ncnc(NCCc3ccccc3)c2cc1OC,84,16,0.62,13,90,-23
Cc1cnc(C(=O)N2CCc3c([nH]c4ccccc34)C2c2ccc(F)cc2)cn1 (stereo not drawn),104,-7,0.98,-12,116,-5
CC(C)CNC(=O)c1ccc(NC(=O)c2ccccc2[N+](=O)[O-])cc1,88,13,1,5,96,10
Cc1ccc(NC(=O)c2ccc3nc[nH]c3c2)cc1C,143*,-47,3.2,10,91,106
Cc1ccccc1C(=O)NNC(=O)CSc1nc(-c2ccccc2)cc(=O)[nH]1,104,-4,0.93,0,100,11
O=C1c2ccccc2C(=O)N1c1cccc(-c2nc3ccccc3o2)c1,103,-4,1,6,99,28
SMILES,STAT1 act,STAT1 blocker,NF-kB expr up,STAT3 inh,STAT3 act,APP 5'UTR act
CCCSc1nc(-c2ccccc2)cc(C(F)(F)F)c1C#N,96,4,1.2,17,95,-7
CCN1CCN(CC(=O)c2ccc(OC)cc2)CC1,104,-7,0.92,1,100,12
c1ccc(-c2nnc(-c3ccncc3)o2)cc1,117,-28,1.8,3,98,29
CCN(CC)c1ccc(NC(=S)NC(=O)c2cccs2)cc1,134*,-40,1.9,10,93,97
CC(C)c1[nH]nc2c1C(c1ccco1)C(C#N)=C(N)O2 (stereo not drawn),91,8,1,-3,106,9
CN(C)S(=O)(=O)c1ccc(N=Cc2c(C(F)(F)F)[nH][nH]c2=O)cc1,100,-2,1,14,94,7
Cc1cc(N)n2ncc(-c3ccc(Cl)cc3)c2n1,140*,-44,2.1,-7,110,96
CC(=O)Nc1ccc2nc(C3CC3)n(Cc3ccc(Cl)cc3)c(=O)c2c1,146*,-52,2.2,-10,109,106
CN(C)C1(CNC(=S)Nc2ccccc2C(F)(F)F)CCCCC1,103,-6,0.97,5,100,4
O=C(/C=C/Sc1ccccc1)c1ccc(Cl)cc1,123,-25,6.2*,14,90,-5
COc1ccc(Nc2nc(C)c3ccccc3n2)cc1,134*,-37,3,5,100,98
Cc1ccccc1-c1nnc(-c2ccccc2)o1,131*,-33,4.2*,2,104,138*
CC(C)c1onc(C(=O)Nc2cccc(O)c2)c1[N+](=O)[O-],102,-4,1.7,2,100,21
O=C(OCc1nc2ccccc2s1)c1cc2ccccc2oc1=O,105,-3,1.2,-46,134*,29
COc1ccc(N=c2scc(-c3ccc(S(=O)(=O)N4CCOCC4)cc3)n2CCCO)cc1,76,25,0.72,44*,68,11
CCOC(=O)N1CCC(NCc2c(C(=O)N(C)Cc3ccccc3)nc3ccccn23)CC1,100,-2,1.1,2,104,-19
Cc1ccc2c(CC(=O)N3CCN(c4ccccc4)CC3)coc2c1,103,-3,0.95,-2,103,-5
Cc1cccc(CSc2cccc3cccnc23)c1,146*,-51,3,-17,115,-35
O=C(Nc1ccon1)c1cc2c(s1)CCCC2,133*,-36,5.6*,23,85,164*
O=S(=O)(Nc1ccc(Cl)cc1)c1ccc(N2CCOCC2)c(NC(=S)NCCN2CCOCC2)c1,96,4,1.3,11,98,-4
COc1ccc(CCNC(=O)CN(c2cccc([N+](=O)[O-])c2)S(C)(=O)=O)cc1OC,100,-1,1.1,2,99,16
N/C(=N\OC(=O)c1ccc(Br)o1)c1cccnc1,131*,-35,1.7,15,90,36
CC(=O)c1ccc(NC(=O)c2noc3c2CCC3)cc1,51,53*,4.8*,66*,46,138*
COC(=O)c1ccc2nc(-c3ccc(S(C)(=O)=O)cc3)cn2c1,139*,-39,2,-4,108,27
Cc1ccc(NC(=O)Cn2cccc2)c(Br)c1,108,-9,1.7,5,98,-2
